Reference: ChEMBL document CHEMBL1255409, “In vitro activity of ceftaroline against 623 diverse strains of anaerobic bacteria” (2010)
Values after ≈ are worked out from the molar mass of the structure shown.

Tests used:
Format in all cases: functional
Prevotella bivia = test: Antimicrobial activity against Prevotella bivia under anaerobic conditions after 44 hrs by CLSI-M11-47 protocol based agar dilution method
Outline: (§1)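 Clinical isolates were stored at −70°C in 20% skim milk and identified phenotypically or by partial 16S rRNA sequencing. Each strain was subcultured twice from frozen stock. Cell paste from 48-h cultures was suspended in brucella broth to a 0.5 McFarland standard. About 10^5 CFU per spot were applied by Steers replicator to agar dilution plates prepared on the day of testing. Plates were incubated 44 h at 37°C in an anaerobic chamber. MIC was taken as the lowest concentration giving complete inhibition or marked reduction of growth versus the drug-free control.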

Prevotella tannerae = test: Antimicrobial activity against Prevotella tannerae under anaerobic conditions after 44 hrs by CLSI-M11-47 protocol based agar dilution method; settings: Alloprevotella tannerae; outline: as §1
[1] = test system: Porphyromonas asaccharolytica; test: Antimicrobial activity against Porphyromonas asaccharolyticus under anaerobic conditions after 44 hrs by CLSI-M11-47 protocol based agar dilution method; outline: as §1
Fusobacterium nucleatum = test: Antimicrobial activity against Fusobacterium nucleatum under anaerobic conditions after 44 hrs by CLSI-M11-47 protocol based agar dilution method; outline: as §1
[2] = test system: Prevotella melaninogenica; test: Antimicrobial activity against Prevotella melaninogenica under anaerobic conditions after 44 hrs by CLSI-M11-47 protocol based agar dilution method; outline: as §1
[3] = test system: Enterocloster clostridioformis; test: Antimicrobial activity against Clostridium clostridioforme under anaerobic conditions after 44 hrs by CLSI-M11-47 protocol based agar dilution method
Outline: (§2)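 Reference agar dilution per CLSI M11-A7 with plates made on test day. Clinical isolates were stored at −70°C in 20% skim milk, subcultured twice, and 48-h cell paste was suspended in brucella broth to 0.5 McFarland. About 10^5 CFU/spot was applied with a Steers replicator. Plates were incubated 44 h at 37°C anaerobically. MIC was the lowest concentration giving complete inhibition or marked growth reduction versus the drug-free control.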

Hoylesella loescheii = test: Antimicrobial activity against Prevotella loescheii under anaerobic conditions after 44 hrs by CLSI-M11-47 protocol based agar dilution method; outline: as §1
Porphyromonas somerae = test: Antimicrobial activity against Porphyromonas somerae under anaerobic conditions after 44 hrs by CLSI-M11-47 protocol based agar dilution method; outline: as §1
Prevotella disiens = test: Antimicrobial activity against Prevotella disiens under anaerobic conditions after 44 hrs by CLSI-M11-47 protocol based agar dilution method; outline: as §1
Prevotella bergensis = test: Antimicrobial activity against Prevotella bergensis under anaerobic conditions after 44 hrs by CLSI-M11-47 protocol based agar dilution method; settings: Hallella bergensis; outline: as §1
Phocaeicola vulgatus = test: Antimicrobial activity against Bacteroides vulgatus under anaerobic conditions after 44 hrs by CLSI-M11-47 protocol based agar dilution method; outline: as §2
Gemella sanguinis = test: Antimicrobial activity against Gemella sanguinis under anaerobic conditions after 44 hrs by CLSI-M11-47 protocol based agar dilution method; outline: as §1
Atopobium parvulum = test: Antimicrobial activity against Atopobium parvulum under anaerobic conditions after 44 hrs by CLSI-M11-47 protocol based agar dilution method; settings: Lancefieldella parvula; outline: as §2
Finegoldia magna = test: Antimicrobial activity against Finegoldia magna under anaerobic conditions after 44 hrs by CLSI-M11-47 protocol based agar dilution method; outline: as §2
Peptoniphilus harei = test: Antimicrobial activity against Peptoniphilus harei under anaerobic conditions after 44 hrs by CLSI-M11-47 protocol based agar dilution method; outline: as §1
Clostridium tertium = test: Antimicrobial activity against Clostridium tertium under anaerobic conditions after 44 hrs by CLSI-M11-47 protocol based agar dilution method; outline: as §2
Solobacterium moorei = test: Antimicrobial activity against Solobacterium moorei under anaerobic conditions after 44 hrs by CLSI-M11-47 protocol based agar dilution method; outline: as §1
Clostridium aldenense = test: Antimicrobial activity against Clostridium aldenense under anaerobic conditions after 44 hrs by CLSI-M11-47 protocol based agar dilution method; settings: Enterocloster aldenensis; outline: as §2
Anaerococcus vaginalis = test: Antimicrobial activity against Anaerococcus vaginalis under anaerobic conditions after 44 hrs by CLSI-M11-47 protocol based agar dilution method; outline: as §2
Clostridium baratii = test: Antimicrobial activity against Clostridium baratii under anaerobic conditions after 44 hrs by CLSI-M11-47 protocol based agar dilution method
Prevotella corporis = test: Antimicrobial activity against Prevotella corporis under anaerobic conditions after 44 hrs by CLSI-M11-47 protocol based agar dilution method; outline: as §1
Clostridium perfringens = test: Antimicrobial activity against Clostridium perfringens under anaerobic conditions after 44 hrs by CLSI-M11-47 protocol based agar dilution method
Eubacterium contortum = test: Antimicrobial activity against Eubacterium contortum under anaerobic conditions after 44 hrs by CLSI-M11-47 protocol based agar dilution method; settings: Faecalicatena contorta; outline: as §2
Eubacterium limosum = test: Antimicrobial activity against Eubacterium limosum under anaerobic conditions after 44 hrs by CLSI-M11-47 protocol based agar dilution method; outline: as §2
Clostridium hathewayi = test: Antimicrobial activity against Clostridium hathewayi under anaerobic conditions after 44 hrs by CLSI-M11-47 protocol based agar dilution method; settings: Hungatella hathewayi; outline: as §2
Prevotella denticola = test: Antimicrobial activity against Prevotella denticola under anaerobic conditions after 44 hrs by CLSI-M11-47 protocol based agar dilution method; outline: as §1
Parabacteroides merdae = test: Antimicrobial activity against Bacteroides merdae under anaerobic conditions after 44 hrs by CLSI-M11-47 protocol based agar dilution method; outline: as §2
Clostridium citroniae = test: Antimicrobial activity against Clostridium citroniae under anaerobic conditions after 44 hrs by CLSI-M11-47 protocol based agar dilution method; settings: Enterocloster citroniae; outline: as §2
Clostridium glycolicum = test: Antimicrobial activity against Clostridium glycolicum under anaerobic conditions after 44 hrs by CLSI-M11-47 protocol based agar dilution method; settings: Terrisporobacter glycolicus; outline: as §2
[Clostridium] innocuum = Antimicrobial activity against Clostridium […] under anaerobic conditions after 44 hrs by CLSI-M11-47 protocol based agar dilution method; outline: as §2
[4] = test system: Fusobacterium necrophorum; test: Antimicrobial activity against Fusobacterium necrophorum under anaerobic conditions after 44 hrs by CLSI-M11-47 protocol based agar dilution method; outline: as §2
Clostridium cadaveris = test: Antimicrobial activity against Clostridium cadaveris under anaerobic conditions after 44 hrs by CLSI-M11-47 protocol based agar dilution method; outline: as §2

CCO/N=C(\C(=O)N[C@@H]1C(=O)N2C(C(=O)[O-])=C(Sc3nc(-c4cc[n+](C)cc4)cs3)CS[C@H]12)c1nsc(NP(=O)(O)O)n1 [CEFTAROLINE FOSAMIL]
MIC50 (Prevotella bivia): 2 µg/mL (≈ 2.92 µM)
MIC90 (Prevotella bivia): 64 µg/mL (≈ 93.5 µM)
MIC50 (Prevotella tannerae): 2 µg/mL (≈ 2.92 µM)
MIC90 (Prevotella tannerae): 32 µg/mL (≈ 46.7 µM)
MIC50 [1]: 0.015 µg/mL (≈ 0.0219 µM)
MIC90 [1]: 0.03 µg/mL (≈ 0.0438 µM)
MIC50 (Fusobacterium nucleatum): ≤ 0.08 µg/mL
MIC90 (Fusobacterium nucleatum): 0.125 µg/mL (≈ 0.183 µM)
MIC50 [2]: 2 µg/mL (≈ 2.92 µM)
MIC90 [2]: 32 µg/mL (≈ 46.7 µM)
MIC50 [3]: 1 µg/mL (≈ 1.46 µM)
MIC90 [3]: 2 µg/mL (≈ 2.92 µM)
MIC50 (Hoylesella loescheii): 2 µg/mL (≈ 2.92 µM)
MIC90 (Hoylesella loescheii): 32 µg/mL (≈ 46.7 µM)
MIC50 (Porphyromonas somerae): 0.015 µg/mL (≈ 0.0219 µM)
MIC90 (Porphyromonas somerae): > 16 µg/mL
MIC50 (Prevotella disiens): 2 µg/mL (≈ 2.92 µM)
MIC90 (Prevotella disiens): 32 µg/mL (≈ 46.7 µM)
MIC50 (Prevotella bergensis): 2 µg/mL (≈ 2.92 µM)
MIC90 (Prevotella bergensis): 32 µg/mL (≈ 46.7 µM)
MIC50 (Phocaeicola vulgatus): 64 µg/mL (≈ 93.5 µM)
MIC90 (Phocaeicola vulgatus): > 64 µg/mL
MIC50 (Gemella sanguinis): 0.06 µg/mL (≈ 0.0876 µM)
MIC90 (Gemella sanguinis): 1 µg/mL (≈ 1.46 µM)
MIC50 (Atopobium parvulum): 0.125 µg/mL (≈ 0.183 µM)
MIC90 (Atopobium parvulum): 0.25 µg/mL (≈ 0.365 µM)
MIC50 (Finegoldia magna): 0.25 µg/mL (≈ 0.365 µM)
MIC90 (Finegoldia magna): 0.5 µg/mL (≈ 0.73 µM)
MIC50 (Peptoniphilus harei): 0.06 µg/mL (≈ 0.0876 µM)
MIC90 (Peptoniphilus harei): 1 µg/mL (≈ 1.46 µM)
MIC50 (Clostridium tertium): 0.5 µg/mL (≈ 0.73 µM)
MIC90 (Clostridium tertium): 16 µg/mL (≈ 23.4 µM)
MIC50 (Solobacterium moorei): 0.125 µg/mL (≈ 0.183 µM)
MIC90 (Solobacterium moorei): 0.25 µg/mL (≈ 0.365 µM)
MIC50 (Clostridium aldenense): 1 µg/mL (≈ 1.46 µM)
MIC90 (Clostridium aldenense): 2 µg/mL (≈ 2.92 µM)
MIC50 (Anaerococcus vaginalis): 0.06 µg/mL (≈ 0.0876 µM)
MIC90 (Anaerococcus vaginalis): 1 µg/mL (≈ 1.46 µM)
MIC50 (Clostridium baratii): 0.5 µg/mL (≈ 0.73 µM)
MIC90 (Clostridium baratii): 16 µg/mL (≈ 23.4 µM)
MIC50 (Prevotella corporis): 2 µg/mL (≈ 2.92 µM)
MIC90 (Prevotella corporis): 32 µg/mL (≈ 46.7 µM)
MIC50 (Clostridium perfringens): 0.125 µg/mL (≈ 0.183 µM)
MIC90 (Clostridium perfringens): 0.25 µg/mL (≈ 0.365 µM)
MIC50 (Eubacterium contortum): 0.125 µg/mL (≈ 0.183 µM)
MIC90 (Eubacterium contortum): 0.25 µg/mL (≈ 0.365 µM)
MIC50 (Eubacterium limosum): 0.125 µg/mL (≈ 0.183 µM)
MIC90 (Eubacterium limosum): 0.25 µg/mL (≈ 0.365 µM)
MIC50 (Clostridium hathewayi): 1 µg/mL (≈ 1.46 µM)
MIC90 (Clostridium hathewayi): 2 µg/mL (≈ 2.92 µM)
MIC50 (Prevotella denticola): 2 µg/mL (≈ 2.92 µM)
MIC90 (Prevotella denticola): 32 µg/mL (≈ 46.7 µM)
MIC50 (Parabacteroides merdae): 64 µg/mL (≈ 93.5 µM)
MIC90 (Parabacteroides merdae): > 64 µg/mL
MIC50 (Clostridium citroniae): 1 µg/mL (≈ 1.46 µM)
MIC90 (Clostridium citroniae): 2 µg/mL (≈ 2.92 µM)
MIC50 (Clostridium glycolicum): 0.5 µg/mL (≈ 0.73 µM)
MIC90 (Clostridium glycolicum): 16 µg/mL (≈ 23.4 µM)
MIC50 ([Clostridium] innocuum): 1 µg/mL (≈ 1.46 µM)
MIC90 ([Clostridium] innocuum): 2 µg/mL (≈ 2.92 µM)
MIC50 [4]: 0.03 µg/mL (≈ 0.0438 µM)
MIC90 [4]: 0.06 µg/mL (≈ 0.0876 µM)
MIC50 (Clostridium cadaveris): 0.5 µg/mL (≈ 0.73 µM)
MIC90 (Clostridium cadaveris): 16 µg/mL (≈ 23.4 µM)
